Source: ChEMBL document CHEMBL4359903, “1,2,4-Oxadiazole derivatives targeting EGFR and c-Met degradation in TKI resistant NSCLC” (Eur J Med Chem, 2019)
Calls of active or inactive are those of the source. The rule behind the calls is not given here.

Key:
[1] = molecular target: Hepatocyte growth factor receptor (Homo sapiens) (UniProt P08581); assay: Induction of c-MET degradation in human NCI-H1975 cells harbouring EGFR L858R/T790M double assessed as reduction in c-Met expression at 0.2 to 0.6 uM incubated for 48 hrs by Western blot analysis; format: cell-based
How it was run: (§1)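 After 48 h treatment, cells were scraped and lysed in 1% SDS, 50 mM Tris-HCl pH 8.0, 10 mM EDTA with protease and phosphatase inhibitors. Lysates sonicated, protein measured by BCA, equal amounts run on SDS-PAGE and blotted to nitrocellulose. Primary antibodies (EGFR, c-Met, S473-Akt, Akt, GAPDH) used at 1:1000 overnight at 4 °C, HRP secondaries at 1:5000, ECL detection.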

[2] = molecular target: Hepatocyte growth factor receptor (Homo sapiens) (UniProt P08581); assay: Effect on c-MET degradation in wild type human A549 cells assessed as reduction in c-Met mRNA expression at 0.2 to 0.6 uM incubated for 48 hrs by RT-PCR analysis; format: cell-based
How it was run: (§2)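 Total RNA extracted with TRIzol from H1975 and A549 cells treated at 0.2–0.6 µM. EGFR and c-Met mRNA assessed by RT-PCR.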

[3] = system: Epidermal growth factor receptor (Homo sapiens), P00533 [UNDEFINED MUTATION]; assay: Induction of EGFR E746-A750 deletion/T790M mutant degradation in human CL68 cells assessed as reduction in EGFR expression at 0.2 to 0.6 uM incubated for 48 hrs by Western blot analysis; format: cell-based; how it was run: as §1
CL97 = assay: Antiproliferative activity against human CL97 cells harbouring EGFR G719A/T790M mutant assessed as reduction in cell viability incubated for 72 hrs by MTT assay; format: functional, cell-based; conditions: CL97, 72 h
[4] = molecular target: Hepatocyte growth factor receptor (Homo sapiens) (UniProt P08581); assay: Effect on c-Met degradation in human NCI-H1975 cells harboring EGFR L858R/T790M double assessed as reduction in c-Met expression at 0.2 to 0.6 uM incubated for 48 hrs by RT-PCR analysis; format: cell-based; how it was run: as §2

Chain of Hepatocyte growth factor receptor (Homo sapiens) (P08581 whole entry): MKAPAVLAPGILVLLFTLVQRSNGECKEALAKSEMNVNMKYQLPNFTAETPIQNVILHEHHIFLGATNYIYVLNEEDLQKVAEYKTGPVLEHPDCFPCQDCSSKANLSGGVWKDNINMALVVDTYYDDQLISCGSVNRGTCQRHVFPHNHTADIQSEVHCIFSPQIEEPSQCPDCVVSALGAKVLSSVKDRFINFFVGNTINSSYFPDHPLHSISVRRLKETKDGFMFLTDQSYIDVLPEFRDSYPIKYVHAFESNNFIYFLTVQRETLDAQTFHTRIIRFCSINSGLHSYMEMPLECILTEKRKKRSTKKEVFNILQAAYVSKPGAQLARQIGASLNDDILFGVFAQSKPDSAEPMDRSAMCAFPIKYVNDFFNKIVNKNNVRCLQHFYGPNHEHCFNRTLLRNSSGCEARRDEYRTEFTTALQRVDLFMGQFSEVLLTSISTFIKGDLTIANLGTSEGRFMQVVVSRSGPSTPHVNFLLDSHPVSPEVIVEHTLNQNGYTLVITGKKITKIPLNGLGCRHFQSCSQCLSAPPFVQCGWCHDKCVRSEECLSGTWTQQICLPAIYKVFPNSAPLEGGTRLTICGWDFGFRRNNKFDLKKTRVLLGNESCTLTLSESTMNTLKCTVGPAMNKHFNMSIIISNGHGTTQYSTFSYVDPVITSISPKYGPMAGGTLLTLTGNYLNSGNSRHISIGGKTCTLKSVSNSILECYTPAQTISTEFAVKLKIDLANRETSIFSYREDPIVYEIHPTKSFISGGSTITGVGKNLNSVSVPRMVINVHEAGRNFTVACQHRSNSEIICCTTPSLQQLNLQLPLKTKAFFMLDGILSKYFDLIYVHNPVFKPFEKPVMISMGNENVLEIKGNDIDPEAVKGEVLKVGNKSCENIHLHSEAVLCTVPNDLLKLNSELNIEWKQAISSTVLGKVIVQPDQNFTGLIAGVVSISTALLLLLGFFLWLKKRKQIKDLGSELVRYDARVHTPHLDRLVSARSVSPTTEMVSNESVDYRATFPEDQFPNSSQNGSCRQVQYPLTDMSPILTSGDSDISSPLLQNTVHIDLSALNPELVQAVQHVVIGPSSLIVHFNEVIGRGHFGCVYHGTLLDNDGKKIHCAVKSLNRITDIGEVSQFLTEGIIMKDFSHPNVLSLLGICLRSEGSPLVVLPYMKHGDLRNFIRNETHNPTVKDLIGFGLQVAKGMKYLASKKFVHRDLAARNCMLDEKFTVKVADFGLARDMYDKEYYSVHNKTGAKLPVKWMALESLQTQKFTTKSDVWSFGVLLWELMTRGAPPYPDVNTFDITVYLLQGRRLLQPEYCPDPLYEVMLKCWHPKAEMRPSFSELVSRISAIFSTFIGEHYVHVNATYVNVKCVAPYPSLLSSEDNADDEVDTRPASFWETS
Chain of Epidermal growth factor receptor (Homo sapiens), P00533 [UNDEFINED MUTATION] (P00533 whole entry, looked up, stated change not applied): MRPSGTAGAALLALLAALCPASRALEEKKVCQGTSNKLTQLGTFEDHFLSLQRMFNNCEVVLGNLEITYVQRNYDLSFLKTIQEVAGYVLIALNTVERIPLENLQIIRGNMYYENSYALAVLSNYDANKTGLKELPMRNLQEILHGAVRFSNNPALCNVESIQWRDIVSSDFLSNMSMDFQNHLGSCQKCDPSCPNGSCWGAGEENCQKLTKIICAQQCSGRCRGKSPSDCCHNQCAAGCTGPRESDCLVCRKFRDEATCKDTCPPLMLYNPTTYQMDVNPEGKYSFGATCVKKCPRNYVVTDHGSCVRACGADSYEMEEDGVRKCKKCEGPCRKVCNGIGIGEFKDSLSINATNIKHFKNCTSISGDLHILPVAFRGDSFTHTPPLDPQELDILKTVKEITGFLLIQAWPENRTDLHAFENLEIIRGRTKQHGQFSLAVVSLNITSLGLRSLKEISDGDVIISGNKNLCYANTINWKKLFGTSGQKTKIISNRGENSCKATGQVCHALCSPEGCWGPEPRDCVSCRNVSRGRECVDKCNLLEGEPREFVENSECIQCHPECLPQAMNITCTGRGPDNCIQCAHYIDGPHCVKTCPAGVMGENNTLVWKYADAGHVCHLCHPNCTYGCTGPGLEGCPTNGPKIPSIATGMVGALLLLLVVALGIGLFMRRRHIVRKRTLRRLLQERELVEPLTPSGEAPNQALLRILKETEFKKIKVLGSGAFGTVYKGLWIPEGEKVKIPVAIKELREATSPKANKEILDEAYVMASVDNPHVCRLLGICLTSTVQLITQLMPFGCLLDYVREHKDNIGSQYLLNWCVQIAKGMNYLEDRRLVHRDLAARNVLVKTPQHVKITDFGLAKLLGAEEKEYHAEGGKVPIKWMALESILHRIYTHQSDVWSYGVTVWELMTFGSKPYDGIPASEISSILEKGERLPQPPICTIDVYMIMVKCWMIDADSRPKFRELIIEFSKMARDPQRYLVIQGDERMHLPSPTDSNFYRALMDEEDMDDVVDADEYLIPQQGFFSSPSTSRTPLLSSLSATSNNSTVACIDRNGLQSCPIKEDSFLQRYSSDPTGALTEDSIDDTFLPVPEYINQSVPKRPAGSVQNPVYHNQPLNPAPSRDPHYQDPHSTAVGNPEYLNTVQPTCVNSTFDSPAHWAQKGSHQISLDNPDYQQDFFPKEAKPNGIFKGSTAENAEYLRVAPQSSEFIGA

Activity [1]: Active
Activity [2]: inactive
Activity [3]: Active
Activity [4]: inactive
Compound: O=C(Nc1cccc(-c2nc(-c3ccc(NC(=O)c4cccnc4)cc3Cl)no2)c1)Nc1ccc(NC(=O)C2CC2)c(C(F)(F)F)c1
IC50 (CL97): 500 nM
